What was measured:
[1] = Retention index of the compound by HPLC method; type: physicochemical
[2] = Octanol-water partition coefficient, log P of nonionized form of compound; type: physicochemical
[3] = species on record: Oryctolagus cuniculus; test: Hypnotic activity in rabbit; type: functional
Procedure, shortened: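 Rabbits; value expressed as negative log of the minimum effective dose (mol/kg).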

[4] = Octanol-buffer partition coefficient, log P of the compound at pH 8.0 by ultraviolet spectroscopy; type: physicochemical
Procedure, shortened: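 Drug distributed between an octanol phase and an aqueous buffer at pH 8.0, the same way as the pH 7.0 phosphate-buffer method. Drug in each phase quantified by ultraviolet spectroscopy, and the log of the octanol/buffer distribution ratio was reported.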

[5] = Inhibition of Arbacia egg cell division; type: functional
Procedure, shortened: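 Arbacia egg cell division; value expressed as negative log of the molar drug concentration needed to reduce cell division 50%.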

Work on `CCC1(CC)C(=O)NC(=O)NC1=O` [BARBITAL] yielded a Retention_index [1] of 423, a logP [2] of 0.65 and a pMED [3] of 3.09.

`CCC1(CCC(C)C)C(=O)NC(=O)NC1=O` [AMOBARBITAL] showed a Retention_index [1] of 681 and a logP [2] of 1.95.

In the case of `C=CCC1(C(C)C)C(=O)NC(=O)NC1=O` [APROBARBITAL], the Retention_index [1] is reported as 552, the logP [2] is reported as 1.15 and the pMED [3] is reported as 3.6.

`C=CCC1(C(C)CCC)C(=O)N=C(S)NC1=O` (centres undefined) [THIAMYLAL] showed a Retention_index [1] of 760 and a logP [2] of 3.2.

`C=CCC1(CC(C)C)C(=O)NC(=O)NC1=O` [BUTALBITAL] gave a Retention_index [1] of 616 and a logP [2] of 1.45.

`O=C(O)c1ccccc1NS(=O)(=O)c1ccc(Br)cc1` showed a Retention_index [1] of 678 and a logD [4] of 0.83.

With `C=CCC1(C(C)CCC)C(=O)NC(=O)NC1=O` (centres undefined) [SECOBARBITAL] the Retention_index [1] was 728, the logP [2] was 2.15 and the pMED [3] was 4.2.

With `CCC1(c2ccccc2)C(=O)NC(=O)NC1=O` [PHENOBARBITAL] the Retention_index [1] was 523.

For `Cc1ccc(S(=O)(=O)Nc2ccccc2C(=O)O)cc1`, the Retention_index [1] was 606 and the logD [4] was 0.05.

Work on `CN1C(=O)NC(=O)C(C)(C2=CCCCC2)C1=O` (centres undefined) [HEXOBARBITAL] yielded a Retention_index [1] of 648 and a logP [2] of 1.92.

`O=C1CC(=O)NC(=O)N1` [BARBITURIC ACID] showed a Retention_index [1] of 53 and a logP [2] of -1.35.

Compound `CCC1(CC)C(=O)NC(=O)N(C)C1=O` [METHARBITAL] has a Retention_index [1] of 532 and a logP [2] of 1.21.

For `CCCC(C)C1(CC)C(=O)NC(=O)NC1=O` (centres undefined) [PENTOBARBITAL], the Retention_index [1] was 686 and the logP [2] was 1.95.

`CCCCC1(CC)C(=O)NC(=O)NC1=O` [BUTETHAL] gave a Retention_index [1] of 610, a logP [2] of 1.65 and a pMED [3] of 3.72. The pED50 [5] was 2.4.

With `O=C(O)c1ccccc1NS(=O)(=O)c1ccc(F)cc1` the Retention_index [1] was 565 and the logD [4] was 0.03.

For `O=C(O)c1ccccc1NS(=O)(=O)c1ccc([N+](=O)[O-])cc1`, the Retention_index [1] was 586 and the logD [4] was -0.03.

`C=CCC1(C(C)C#CCC)C(=O)N=C(O)N(C)C1=O` (centres undefined) [METHOHEXITAL] gave a Retention_index [1] of 776 and a logP [2] of 2.19.

`CCCC(C)C1(CC)C(=O)NC(=S)NC1=O` (centres undefined) [THIOPENTAL] gave a Retention_index [1] of 732 and a logP [2] of 3.

In the case of `CCC(C)C1(CC)C(=O)NC(=O)NC1=O` (centres undefined) [BUTABARBITAL], the Retention_index [1] is reported as 600, the logP [2] is reported as 1.45 and the pMED [3] is reported as 3.63.

With `CCC1(C2=CCCCC2)C(=O)NC(=O)NC1=O` [CYCLOBARBITAL] the Retention_index [1] was 604 and the logP [2] was 1.86.

Compound `O=C(O)c1ccccc1NS(=O)(=O)c1ccccc1` has a Retention_index [1] of 530 and a logD [4] of -0.46.

With `O=C(O)c1ccccc1NS(=O)(=O)c1ccc(Cl)cc1` the Retention_index [1] was 656 and the logD [4] was 0.54.
